Test system: MS2 coat protein
Test: apparent Kd, MS2 coat protein; higher = weaker binding; RNA-MaP array; FMN 200 µM where present
Procedure, shortened: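 The apparent Kd comes from binding curves fitted cluster by cluster, filtered, and summarised as a median. Those curves followed SNAP-549-labelled MS2 coat protein from 0.7 or 1.5 nM, doubling to 3 µM, on Illumina sequencing-chip clusters where stalled E. coli RNA polymerase had transcribed the designs, without and then with constant ligand. The buffer was 100 mM Tris-HCl pH 7.5, 80 mM KCl, 4 mM MgCl2, BSA, DTT, yeast tRNA and Tween-20, and green signal was normalised to red-channel RNA signal and control-cluster median Fmax.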

[1] = designed as: OFF switch for flavin mononucleotide, no ligand
[2] = ligand present: flavin mononucleotide, designed as: OFF switch for flavin mononucleotide
[3] = designed as: ON switch for flavin mononucleotide, no ligand
[4] = ligand present: flavin mononucleotide, designed as: ON switch for flavin mononucleotide

Sequence | apparent Kd [1] [nM] | apparent Kd [2] [nM] | apparent Kd [3] [nM] | apparent Kd [4] [nM]
UUUCCGCGAGGAUAUACGGGCUGUGCUUUUCAUUUCUUACAACAUGAGGAUCACCCAUGUAGAAGGUGCUUCUU | 208 | 196 | – | –
AGAUCGACUGUGAGGAUAUUGACCGGACGACCCAUCGAGAAGGCACAUGAGGAUCACCCAUGUGAGUCGGUUUA | 15.5 | 17 | – | –
AGCGGCGCGGGCCACCGCAGAACCAGAAGGACAUGAGGAUCACCCAUGUAGCAGAACAGGGCGGUGUAGGAUAUGGCAGGCUCG | 29.4 | 52.3 | – | –
CGUCCGUGGGUAGUGAUCGUACAUGAGGAUCACCCAUGUGAGAAGGAUAUGCAUGCACGUGGACAGCAGAAGGUCUCACAACAA | 238 | 101 | – | –
AAAUCCAACGAAGGAUAUACAAACAUGAGGAUCACCCAUGUGUCUUUCGUGUAACUGGAAUUCGGGUAGAAGGUCGUUGACAUA | 11.8 | 17.6 | – | –
CAGUACUGAGGAUAUACAUGAGGAUCACCCAUGUCUUAAAAGUAGGAUACUACUAUUAGUAGAAGGCAGUACUG | 13.2 | 34.9 | – | –
GCAUUGAUAGCAGGAUAUAUGUUUCCUACAUGAGGAUCACCCAUGUAGGUGAUCAGCCGAGAAAAGUAGAAGGGCUAUCAAUGC | – | – | 15.6 | 14.1
GCCAUCGCAUGAGGAUAUGCUCGGGUUUCCCGAGCAGAAGGCAUGUCGUAAGACAUGAGGAUCACCCAUGUAGUUAAGAUGGCA | – | – | 915 | 76.8
AAUAGGUUUCCCGGUGGUUAAUACAUGAGGAUCACCCAUGUCAAGGAUAUAGCCGUAUAACCAGGUUAGAAGGUGACUAAAUGA | 67.5 | 120 | – | –
AUCGUGCAGCUUUGCUGUACGCGUACAUGAGGAUCACCCAUGUAGGAUAUGGUAGGCAAAGCUUACUAGAAGGAUAUAGUGAUC | 61.9 | 54 | – | –
GCGUUCUUGUAGAAGGUACAUACGACAUCUUAUAAACGCAUGACACAUGAGGAUCACCCAUGUUGUAAGGAUAUACAUGAACGC | – | – | 8.88 | 8.05
AGUCGGAGCAGAGGAUAUUACAUGAGGAUCACCCAUGUAUAAAAUGGAAGCUGGAAACAGCAAUGUAAGAAGGCUGCUCCGACA | 64 | 296 | – | –
CCACUCGAGCAGAAGGCAAUGAGGGUUAUACAUUGAGGAUAUGCUACGUAUGUGGUACAUGAGGAUCACCCAUGUAGCCUAUCU | – | – | 389 | 21.3
GUGGUCAGACAUGAGGAUCACCCAUGUGGAAUAAAUAAGGAACAGGAUAUGGAAUAUAGGAUAUACCAGAAGGGUUGGUUGGUG | – | – | 72.3 | 82.4
AGCAUGGUAGGAUAUACGGAACAUUAGGGUUUGUUAUGUGGACAUGAGGAUCACCCAUGUAGAAGGGCCGUGCA | 35.6 | 67.5 | – | –
AUAUCUCCCUAGAAGGUGGAACGACAAUUGCAUCACGUAGUUGGCGAUCCAAGGAUAUGGGACAUGAGGAUCACCCAUGUGGAU | – | – | 16.4 | 8.81
UCUUAAGGAGGAUAUACAUGAGGAUCACCCAUGUAUGACCGCAGGGCGUCCUUGUAUCGUAGAAGGCCUCGGUA | 33.3 | 43.6 | – | –
CUCCGACAUGUAGGAUAUGCGUGGCGAAGCUAUGCAGAAGGACAUGAGGAUCACCCAUGUCUUUCCGUCUGCGUACAGACGGAG | 17.4 | 57.3 | – | –

— the EternaBench riboswitch data
